ChEMBL document CHEMBL1123740, “Potential anti-AIDS drugs. 2',3'-Dideoxycytidine analogues” (1987)

Columns and labels:
ATH-8 cell line [1] = experiment: Compound was evaluated for cytotoxicity by HIV cytopathic effect assay performed with ATH8 cells at a concentration of 1(uM); type: functional, Homo sapiens
Procedure, shortened: (§1)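 Uninfected control ATH8 cells (2×10^5) were polybrene-treated and cultured in 2 mL IL-2-containing medium with or without compound at 37 °C in 5% CO2. Viable cells were counted by trypan blue exclusion on a hemocytometer at days 5–7. % cytotoxicity = 100 × [1 − (viable cells with nucleoside ÷ viable cells cultured alone)].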

ATH-8 cell line [2] = experiment: (§2) Compound was evaluated for cytotoxicity by HIV cytopathic effect assay performed with ATH8 cells at a concentration of 10(uM); type: functional, Homo sapiens; procedure, shortened: as §1
ATH-8 cell line [3] = experiment: Compound was evaluated for cytotoxicity by HIV cytopathic effect assay performed with ATH8 cells at a concentration of 100(uM); type: functional, Homo sapiens; procedure, shortened: as §1
ATH-8 cell line [4] = experiment: Compound was evaluated for cytotoxicity by HIV cytopathic effect assay performed with ATH8 cells at a concentration of 200(uM); type: functional, Homo sapiens; procedure, shortened: as §1
ATH-8 cell line [5] = experiment: Compound was evaluated for cytotoxicity by HIV cytopathic effect assay performed with ATH8 cells at a concentration of 5(uM); type: functional, Homo sapiens; procedure, shortened: as §1
ATH-8 cell line [6] = experiment: Compound was evaluated for cytotoxicity by HIV cytopathic effect assay performed with ATH8 cells at a concentration of 50(uM); type: functional, Homo sapiens; procedure, shortened: as §1
[7] = Compound was evaluated for the protective effect against HTLV-III/LAV (HIV) pathogenesis at a concentration of 1(uM); type: functional
Procedure, shortened: (§3)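 ATH8 cells (2×10^5) were polybrene-treated, then exposed to HTLV-IIIB (2000 virus particles/cell) for 45 min. They were resuspended in 2 mL IL-2-containing medium with or without compound and incubated at 37 °C in 5% CO2. Viable cells were counted by trypan blue exclusion on days 5–7. % protection compared infected treated, infected untreated, and uninfected cells.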

[8] = Compound was evaluated for the protective effect against HTLV-III/LAV (HIV) pathogenesis at a concentration of 10(uM); type: functional; procedure, shortened: as §3
[9] = Compound was evaluated for the protective effect against HTLV-III/LAV (HIV) pathogenesis at a concentration of 100(uM); type: functional; procedure, shortened: as §3
[10] = Compound was evaluated for the protective effect against HTLV-III/LAV (HIV) pathogenesis at a concentration of 200(uM); type: functional; procedure, shortened: as §3
[11] = Compound was evaluated for the protective effect against HTLV-III/LAV (HIV) pathogenesis at a concentration of 50(uM); type: functional; procedure, shortened: as §3
[12] = Compound was evaluated for the protective effect against HTLV-III/LAV (HIV) pathogenesis at a concentration of 5(uM); type: functional; procedure, shortened: as §3
ATH-8 cell line [13] = experiment: Compound was evaluated for cytotoxicity by HIV cytopathic effect assay performed with ATH8 cells at a concentration of 0.05(uM); type: functional, Homo sapiens; procedure, shortened: as §1
ATH-8 cell line [14] = experiment: Compound was evaluated for cytotoxicity by HIV cytopathic effect assay performed with ATH8 cells at a concentration of 0.5(uM); type: functional, Homo sapiens; procedure, shortened: as §1
[15] = Compound was evaluated for the protective effect against HTLV-III/LAV (HIV) pathogenesis at a concentration of 0.05(uM); type: functional; procedure, shortened: as §3
[16] = Compound was evaluated for the protective effect against HTLV-III/LAV (HIV) pathogenesis at a concentration of 0.5(uM); type: functional; procedure, shortened: as §3
ATH-8 cell line [17] = experiment: Compound was evaluated for cytotoxicity by HIV cytopathic effect assay performed with ATH8 cells at a concentration of 30(uM); type: functional, Homo sapiens; procedure, shortened: as §1
[18] = Compound was evaluated for the protective effect against HTLV-III/LAV (HIV) pathogenesis at a concentration of 30(uM); type: functional; procedure, shortened: as §3
ATH-8 cell line [19] = experiment: Compound was evaluated for cytotoxicity by HIV cytopathic effect assay performed with ATH8 cells at a concentration of 2(uM); type: functional, Homo sapiens; procedure, shortened: as §1
[20] = Compound was evaluated for the protective effect against HTLV-III/LAV (HIV) pathogenesis at a concentration of 2(uM); type: functional; procedure, shortened: as §3
ATH-8 cell line [21] = experiment: as §2; type: functional; procedure, shortened: as §1
ATH-8 cell line [22] = experiment: Compound was evaluated for cytotoxicity by HIV cytopathic effect assay performed with ATH8 cells at a concentration of 1000(uM); type: functional, Homo sapiens; procedure, shortened: as §1
ATH-8 cell line [23] = experiment: Compound was evaluated for cytotoxicity by HIV cytopathic effect assay performed with ATH8 cells at a concentration of 2000(uM); type: functional, Homo sapiens; procedure, shortened: as §1
ATH-8 cell line [24] = experiment: Compound was evaluated for cytotoxicity by HIV cytopathic effect assay performed with ATH8 cells at a concentration of 500(uM); type: functional, Homo sapiens; procedure, shortened: as §1
[25] = Compound was evaluated for the protective effect against HTLV-III/LAV (HIV) pathogenesis at a concentration of 1000(uM); type: functional; procedure, shortened: as §3
[26] = Compound was evaluated for the protective effect against HTLV-III/LAV (HIV) pathogenesis at a concentration of 2000(uM); type: functional; procedure, shortened: as §3
[27] = Compound was evaluated for the protective effect against HTLV-III/LAV (HIV) pathogenesis at a concentration of 500(uM); type: functional; procedure, shortened: as §3

Row | SMILES | Cytotoxicity (ATH-8 cell line [1]) | Cytotoxicity (ATH-8 cell line [2]) | Cytotoxicity (ATH-8 cell line [3]) | Cytotoxicity (ATH-8 cell line [4]) | Cytotoxicity (ATH-8 cell line [5]) | Cytotoxicity (ATH-8 cell line [6]) | Protective effect [7] | Protective effect [8] | Protective effect [9] | Protective effect [10] | Protective effect [11] | Protective effect [12] | Cytotoxicity (ATH-8 cell line [14]) | Protective effect [16] | further results
1 | Nc1ncnc2c1ncn2C1CCC(COP(=O)([O-])[O-])O1.[Na+].[Na+] (stereo unspecified) | 2% | 6% | 0% | 5% | 10% | 4% | 25% | 100% | 100% | 100% | 83% | 91% | – | – | –
2 | Nc1nc(=O)n([C@@H]2CC[C@H](CO)O2)cc1F | – | – | – | – | 0% | 9% | – | – | – | – | 88% | 100% | 0% | 100% | Cytotoxicity (ATH-8 cell line [13]): 5%; Protective effect [15]: 5%
3 | Nc1nc(=O)n(C2CCC(CO)O2)cc1Br (stereo unspecified) | 14% | 14% | – | 0% | – | – | 6% | 8% | – | 0% | – | – | – | – | Cytotoxicity (ATH-8 cell line [17]): 2%; Protective effect [18]: 5%
4 | Cc1cn(C2CCC(CO)O2)c(=O)nc1N (stereo unspecified) | – | 27% | 44% | – | – | – | – | 7% | 3% | – | – | – | – | – | Cytotoxicity (ATH-8 cell line [19]): 23%; Protective effect [20]: 2%
5 | N.N.Nc1ccn(C2CCC(COP(=O)(O)O)O2)c(=O)n1 (stereo unspecified) | – | 0% | – | – | – | – | – | 74% | – | – | – | – | 0% | 13% | Cytotoxicity (ATH-8 cell line [19]): 7%; Protective effect [20]: 9%
6 | Cc1cn(C2CCC(COP(=O)([O-])[O-])O2)c(=O)[nH]c1=O.[Na+].[Na+] (stereo unspecified) | – | 9% | – | 10% | – | 9% | – | 7% | – | 15% | 18% | – | – | – | –
7 | Nc1ccn([C@H]2CC[C@@H](CO)O2)c(=O)n1 [ZALCITABINE] | – | – | – | – | 0% | 30% | – | – | – | – | 77% | 100% | 0% | 97% | Cytotoxicity (ATH-8 cell line [13]): 0%; Protective effect [15]: 18%
8 | Nc1ncnc2c1ncn2[C@H]1CC[C@@H](CO)O1 | 0% | 0% | 0% | 0% | 6% | 0% | 42% | 100% | 100% | 100% | 100% | 98% | – | – | –
9 | Cc1cn([C@H]2C=C[C@@H](CO)O2)c(=O)[nH]c1=O [STAVUDINE] | – | – | 13% | 6% | – | 8% | – | 3% | 19% | 77% | 9% | – | – | – | Cytotoxicity (ATH-8 cell line [21]): 8%; Cytotoxicity (ATH-8 cell line [22]): 40%; Cytotoxicity (ATH-8 cell line [23]): 53%; Cytotoxicity (ATH-8 cell line [24]): 30%; Protective effect [25]: 46%; Protective effect [26]: 43%; Protective effect [27]: 68%
10 | Nc1ncn(C2CCC(CO)O2)c(=O)n1 (stereo unspecified) | 13% | 19% | – | – | – | 62% | 16% | 58% | – | – | 38% | – | – | – | –
